The source made the active and inactive calls. The rule behind the calls is not given here.

The first assay is filed under the species Bos taurus. Kind of assay: Inhibition of calf thymus DNA polymerase alpha assessed as incorporation of [3H]dTTP into poly(dA)/oligo(dT)18 DNA-template primer at 100 uM after 60 mins.
Details: not given
The gist of the method:
(§1)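 Single-concentration screen at 100 μM. Compound was dissolved in DMSO and sonicated 30 s. Enzyme (0.05 unit of calf thymus pol α or E. coli-expressed rat pol β) was preincubated 10 min at 0 °C in Tris-HCl pH 7.5/DTT/glycerol/EDTA. Reaction with poly(dA)/oligo(dT)18 and [3H]dTTP ran 60 min at 37 °C. Activity given as percent of no-inhibitor control.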
For the compound `CC[C@@H](C)[C@H]1O[C@]1(C)[C@@H]1C(C)=C[C@@H]2CC(C)=CC[C@H]2[C@@H]1/C=C/C=C/C=C/C(=O)O`, the inhibition entry is “Active”.
As for `C=C1[C@@H]2C(C)=C[C@@H]3CC(C)=CC[C@H]3[C@@H]2[C@H](O)[C@@H](/C=C/C=C/C(=O)O)O[C@@H]1[C@H](C)CC`, the inhibition entry was “Active”.
Still for that read-out and setting: the entry for `CC1=CC[C@H]2[C@@H]3[C@H](O)[C@@H](/C=C/C=C/C(=O)O)O[C@@H]4[C@H](C)CCO[C@@]4(C)[C@@H]3C(C)=C[C@@H]2C1` is “Active”.
Still for that read-out and setting: the entry for `CC[C@@H](C)[C@H]1O[C@H](/C=C/C=C/C(=O)O)[C@@H](O)[C@@]2(O)[C@@H]3CC=C(C)C[C@H]3C=C(C)[C@H]2[C@]1(C)O` is “Active”; for `CC1=CC[C@@H]2[C@H](C=C(C)[C@H]3[C@]4(C)OCC[C@@H](C)[C@H]4O[C@H](/C=C/C=C/C(=O)O)[C@@H](O)[C@@]23O)C1` it is “Active”; for `C=C1[C@@H]([C@H](C)CC)O[C@H](/C=C/C=C/C(=O)O)[C@@H](O)[C@H]2[C@@H]3CC=C(C)C[C@H]3C=C(C)[C@@]12O` it is “Active”.

Another assay has as its target DNA polymerase beta (Rattus norvegicus, UniProt P06766). Kind of assay: (§2) Inhibition of rat recombinant DNA polymerase beta expressed in Escherichia coli JMpbeta5 cells assessed as incorporation of [3H]dTTP into poly(dA)/oligo(dT)18 DNA-template primer after 60 mins.
Details: not given
The gist of the method:
(§3)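 Pol α from calf thymus, purified by immunoaffinity column. Rat pol β expressed in E. coli JMpβ5. Template-primer poly(dA)/oligo(dT)18 (A/T 2:1) with [3H]dTTP (43 Ci/mmol). Each enzyme (0.05 unit) was preincubated with compound for 10 min at 0 °C in 50 mM Tris-HCl pH 7.5 with 1 mM DTT, 50% glycerol and 0.1 mM EDTA. Reaction ran 60 min at 37 °C. Activity relative to no-inhibitor control; IC50 from dose-response curves.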
With `CC[C@@H](C)[C@H]1O[C@]1(C)[C@@H]1C(C)=C[C@@H]2CC(C)=CC[C@H]2[C@@H]1/C=C/C=C/C=C/C(=O)O`, the 50% inhibitory concentration (IC50) is 9.5 µM.
The same measure, in the same setting: the figure for `Cc1cn([C@H]2CC[C@@H](COP(=O)(O)OP(=O)(O)OP(=O)(O)O)O2)c(=O)[nH]c1=O` is 30.8 µM.
Same read-out and setting: with `C=C1[C@@H]2C(C)=C[C@@H]3CC(C)=CC[C@H]3[C@@H]2[C@H](O)[C@@H](/C=C/C=C/C(=O)O)O[C@@H]1[C@H](C)CC` the figure was 19.5 µM.
Same read-out and setting: the figure for `CC1=CC[C@H]2[C@@H]3[C@H](O)[C@@H](/C=C/C=C/C(=O)O)O[C@@H]4[C@H](C)CCO[C@@]4(C)[C@@H]3C(C)=C[C@@H]2C1` is 37.9 µM.
Regarding `CC[C@@H](C)[C@H]1O[C@H](/C=C/C=C/C(=O)O)[C@@H](O)[C@@]2(O)[C@@H]3CC=C(C)C[C@H]3C=C(C)[C@H]2[C@]1(C)O`, the IC50 is more than 100 µM.
Same read-out and setting: with `C[C@@]1(CO)[C@H](O)CC[C@@]2(C)[C@H]1CC[C@H]1C[C@@H]3C[C@@]12CC[C@]3(O)CO` [APHIDICOLIN] the figure was more than 100 µM; with `CC1=CC[C@@H]2[C@H](C=C(C)[C@H]3[C@]4(C)OCC[C@@H](C)[C@H]4O[C@H](/C=C/C=C/C(=O)O)[C@@H](O)[C@@]23O)C1`, more than 100 µM; with `C=C1[C@@H]([C@H](C)CC)O[C@H](/C=C/C=C/C(=O)O)[C@@H](O)[C@H]2[C@@H]3CC=C(C)C[C@H]3C=C(C)[C@@]12O`, more than 100 µM.

In another assay the target is DNA polymerase beta (Rattus norvegicus) (UniProt P06766). Described as §2.
Details: not given
The gist of the method:
as §3
With `CC[C@@H](C)[C@H]1O[C@]1(C)[C@@H]1C(C)=C[C@@H]2CC(C)=CC[C@H]2[C@@H]1/C=C/C=C/C=C/C(=O)O`, the inhibition entry is “Dose-dependent effect”.
On the same count and under the same terms, with `C=C1[C@@H]2C(C)=C[C@@H]3CC(C)=CC[C@H]3[C@@H]2[C@H](O)[C@@H](/C=C/C=C/C(=O)O)O[C@@H]1[C@H](C)CC` the entry was “Dose-dependent effect”.

The next assay is filed under the species Bos taurus. Put plainly: (§4) Inhibition of calf thymus DNA polymerase alpha assessed as incorporation of [3H]dTTP into poly(dA)/oligo(dT)18 DNA-template primer after 60 mins.
Details: not given
The gist of the method: as §3
With `CC[C@@H](C)[C@H]1O[C@]1(C)[C@@H]1C(C)=C[C@@H]2CC(C)=CC[C@H]2[C@@H]1/C=C/C=C/C=C/C(=O)O`, the inhibition entry is “Dose-dependent effect”.
Still for that read-out and setting: the entry for `C=C1[C@@H]2C(C)=C[C@@H]3CC(C)=CC[C@H]3[C@@H]2[C@H](O)[C@@H](/C=C/C=C/C(=O)O)O[C@@H]1[C@H](C)CC` is “Dose-dependent effect”.

Test system in a further assay: not listed separately
The description is as §4. Also noted: species or system Bos taurus.
Details: not given
The gist of the method:
as §3
As to `CC[C@@H](C)[C@H]1O[C@]1(C)[C@@H]1C(C)=C[C@@H]2CC(C)=CC[C@H]2[C@@H]1/C=C/C=C/C=C/C(=O)O`, the IC50 was 8.1 µM.
Same read-out and setting: with `Cc1cn([C@H]2CC[C@@H](COP(=O)(O)OP(=O)(O)OP(=O)(O)O)O2)c(=O)[nH]c1=O` the figure was more than 100 µM; with `C=C1[C@@H]2C(C)=C[C@@H]3CC(C)=CC[C@H]3[C@@H]2[C@H](O)[C@@H](/C=C/C=C/C(=O)O)O[C@@H]1[C@H](C)CC`, 17.3 µM; with `CC1=CC[C@H]2[C@@H]3[C@H](O)[C@@H](/C=C/C=C/C(=O)O)O[C@@H]4[C@H](C)CCO[C@@]4(C)[C@@H]3C(C)=C[C@@H]2C1`, 47.2 µM.
Same read-out and setting: with `CC[C@@H](C)[C@H]1O[C@H](/C=C/C=C/C(=O)O)[C@@H](O)[C@@]2(O)[C@@H]3CC=C(C)C[C@H]3C=C(C)[C@H]2[C@]1(C)O` the figure was more than 100 µM; with `C[C@@]1(CO)[C@H](O)CC[C@@]2(C)[C@H]1CC[C@H]1C[C@@H]3C[C@@]12CC[C@]3(O)CO` [APHIDICOLIN], 19.6 µM; with `CC1=CC[C@@H]2[C@H](C=C(C)[C@H]3[C@]4(C)OCC[C@@H](C)[C@H]4O[C@H](/C=C/C=C/C(=O)O)[C@@H](O)[C@@]23O)C1`, more than 100 µM.
As for `C=C1[C@@H]([C@H](C)CC)O[C@H](/C=C/C=C/C(=O)O)[C@@H](O)[C@H]2[C@@H]3CC=C(C)C[C@H]3C=C(C)[C@@]12O`, the IC50 was more than 100 µM.

A further assay deals with DNA polymerase beta (Rattus norvegicus) (UniProt P06766). Kind of assay: Inhibition of rat recombinant DNA polymerase beta expressed in Escherichia coli JMpbeta5 cells assessed as incorporation of [3H]dTTP into poly(dA)/oligo(dT)18 DNA-template primer at 100 uM after 60 mins.
Details: not given
The gist of the method:
as §1
As for `CC[C@@H](C)[C@H]1O[C@]1(C)[C@@H]1C(C)=C[C@@H]2CC(C)=CC[C@H]2[C@@H]1/C=C/C=C/C=C/C(=O)O`, the inhibition entry was “Active”.
Still for that read-out and setting: with `C=C1[C@@H]2C(C)=C[C@@H]3CC(C)=CC[C@H]3[C@@H]2[C@H](O)[C@@H](/C=C/C=C/C(=O)O)O[C@@H]1[C@H](C)CC` the entry was “Active”.
The same measure, in the same setting: the entry for `CC1=CC[C@H]2[C@@H]3[C@H](O)[C@@H](/C=C/C=C/C(=O)O)O[C@@H]4[C@H](C)CCO[C@@]4(C)[C@@H]3C(C)=C[C@@H]2C1` is “Active”; for `CC[C@@H](C)[C@H]1O[C@H](/C=C/C=C/C(=O)O)[C@@H](O)[C@@]2(O)[C@@H]3CC=C(C)C[C@H]3C=C(C)[C@H]2[C@]1(C)O` it is “Active”; for `CC1=CC[C@@H]2[C@H](C=C(C)[C@H]3[C@]4(C)OCC[C@@H](C)[C@H]4O[C@H](/C=C/C=C/C(=O)O)[C@@H](O)[C@@]23O)C1` it is “Active”.
On the same count and under the same terms, the entry for `C=C1[C@@H]([C@H](C)CC)O[C@H](/C=C/C=C/C(=O)O)[C@@H](O)[C@H]2[C@@H]3CC=C(C)C[C@H]3C=C(C)[C@@]12O` is “Active”.

The test system of the next assay is HCT-116. Kind of assay: Cytotoxicity against human HCT116 cells assessed as inhibition of cell proliferation after 24 hrs by WST-1 assay. The format is functional, cell-based. Particulars: HCT-116, 24 h. The gist of the method:
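HCT116 cells from ATCC, grown in McCoy's 5A with 10% FBS, penicillin and streptomycin at 37 °C under 5% CO2. Plated at 1 × 10^4 cells per well with compound at 10 and 100 μM for 24 h. Viability read by WST-1. IC50 given as mean ± SD of five independent experiments.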
(Formazan colour is commonly taken as a measure of viable cells.)
As for `CC[C@@H](C)[C@H]1O[C@]1(C)[C@@H]1C(C)=C[C@@H]2CC(C)=CC[C@H]2[C@@H]1/C=C/C=C/C=C/C(=O)O`, the IC50 is 6.4 µM.
Consider `Cc1cn([C@H]2CC[C@@H](COP(=O)(O)OP(=O)(O)OP(=O)(O)O)O2)c(=O)[nH]c1=O`, for which the IC50 was more than 100 µM.
On the same count and under the same terms, the figure for `C=C1[C@@H]2C(C)=C[C@@H]3CC(C)=CC[C@H]3[C@@H]2[C@H](O)[C@@H](/C=C/C=C/C(=O)O)O[C@@H]1[C@H](C)CC` is 26.1 µM; for `CC1=CC[C@H]2[C@@H]3[C@H](O)[C@@H](/C=C/C=C/C(=O)O)O[C@@H]4[C@H](C)CCO[C@@]4(C)[C@@H]3C(C)=C[C@@H]2C1` it is 74.8 µM.
`CC[C@@H](C)[C@H]1O[C@H](/C=C/C=C/C(=O)O)[C@@H](O)[C@@]2(O)[C@@H]3CC=C(C)C[C@H]3C=C(C)[C@H]2[C@]1(C)O`: the IC50 is more than 100 µM.
On to `C[C@@]1(CO)[C@H](O)CC[C@@]2(C)[C@H]1CC[C@H]1C[C@@H]3C[C@@]12CC[C@]3(O)CO` [APHIDICOLIN], for which the IC50 worked out at 9 µM.
On the same count and under the same terms, with `CC1=CC[C@@H]2[C@H](C=C(C)[C@H]3[C@]4(C)OCC[C@@H](C)[C@H]4O[C@H](/C=C/C=C/C(=O)O)[C@@H](O)[C@@]23O)C1` the figure was more than 100 µM; with `C=C1[C@@H]([C@H](C)CC)O[C@H](/C=C/C=C/C(=O)O)[C@@H](O)[C@H]2[C@@H]3CC=C(C)C[C@H]3C=C(C)[C@@]12O`, more than 100 µM.

A word on the IC50: it is the concentration needed to halve the response being measured.
